Measured values reported in PubChem BioAssay.
Records with an inconclusive call do not appear. The source made the active and inactive calls.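 Rule for the calls, unless noted: active = RAM network inhibition above 8.4% in each of two replicates, 3 SD over the compound average; inconclusive = above 8.4% inhibition in only one replicate; inactive = 8.4% inhibition or less in each replicate.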

What was measured:
[1] = S. cerevisiae growth inhibition in permissive medium (OD615), pilot counter-assay for S. cerevisiae lifespan shortening project, permissive growth control (AID 705;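 active = growth inhibition above 25% in both replicates, a cutoff set 3 SD above the mean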); details: OD615, 24 h, at 10 µM, hits give high values
Outline: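 System: Engineered DeaD yeast | Buffer or medium: SC raffinose/galactose permissive medium | Incubation: Cells pre-grown 4 h, then 24 h compound exposure, 30 °C humidified | Measured by: Absorbance (optical density) at 615 nm | Read-out: Reduction in yeast growth (OD615)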

[2] = S. cerevisiae growth inhibition in restrictive medium, OD615, pilot screen, restrictive growth control, yeast lifespan reduction project (AID 706;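 active = growth inhibition above a set limit, 3 SD over mean compound inhibition, in both replicates, cut at about 43% in these data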;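 note: modified DeaD lifespan yeast strain shifted to restrictive glucose medium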); details: OD615, 48 h, at 10 µM, hits give high values
Outline: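 Material: modified S. cerevisiae; Medium: glucose-based CSMM-D restrictive medium; Compound dosing: one concentration, 10 µM final, 0.25% DMSO; Incubation: 48 h compound exposure at 30 °C; Measured by: OD615.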

[3] = doxorubicin toxicity protection in MRP-1 cells – H69AR cells, CellTiter-Glo, duplicate, MRP-1 activator project, pilot screen (AID 807;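 active = viability increase at or above a cutoff of the median across tested compounds plus 3 SD, cut at about 8.5% in these data, passing the limit was not always enough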;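 note: compound pretreatment 18-22 h then 72 h combined with doxorubicin; 0% = doxorubicin alone and 100% = vehicle without doxorubicin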); details: H69AR viability with doxorubicin, CellTiter-Glo luminescence; at 10 µM; hits give high values
[4] = viability of HCT116 without oncogenic beta-catenin – human colon tumor cells, pilot screen (AID 823;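 active = cell viability at or below a set limit in both duplicate runs, the limit being the all-compound median minus 4 SD, cut at about 23% in these data, passing the limit was not always enough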;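 note: 0% = wells killed by 20 µM Hyamine and 100% = untreated DMSO cell wells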); details: HCT116 beta-catenin knockout viability, CellTiter-Glo, 60 h; at 10 µM; hits give low values
[5] = viability of PTEN-null HCT116 cells – cell-based, HCT116 clonal line, CellTiter-Glo, pilot screen (AID 824;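 active = viability at or below 27.92% in each of two runs, the all-compound median minus 4 SD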;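 note: 0% = 20 µM Hyamine control and 100% = vehicle cell control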); details: HCT116 PTEN-deleted viability, 60 h, at 10 µM, hits give low values
[6] = RAM pathway blockade in budding yeast – dse1pr::URA3 reporter, 5-FOA selection, pilot screen (AID 869;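 active = inhibition over a set limit, the all-compound mean plus 3 SD, in both replicate runs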;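 note: 0% = DMSO wells with no growth and 100% = 10 µM 1-NA-PP1 with full growth; RAM network block rescues cells from 5-FOA so hits raise OD615 growth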); details: S. cerevisiae dse1pr::URA3 5-FOA growth, OD615, 2 d; at 10 µM; hits give high values; strain carries analog-sensitive mutant Cbk1 kinase
[7] = RAM signaling pathway blockade in yeast – S. cerevisiae, Pdr1DBD-CYC8 efflux-inhibited sensitized strain, primary screen (AID 1298);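 note: 0% = DMSO untreated cells without growth and 100% = 10 µM 1-NA-PP1 full growth; higher means more yeast growth rescued from 5-FOA killing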; details: S. cerevisiae cbk1-as DSE1-URA3 strain, 5-FOA growth OD615, 2 d; at 50 µM; hits give high values

N#Cc1nc(-c2ccc(F)cc2)oc1NCc1ccccc1
inactive: growth inhibition [1] -11.9% | growth inhibition [2] 2.85% | viability increase [3] 0.89% | viability [4] 105% | viability [5] 95.7% | inhibition [6] 1.36% | RAM network inhibition [7] 1.07%

CCN(CC)CCNC(=O)c1cc2c(-c3ccc(Cl)cc3)nn(C)c2s1
active: viability [4] 2.18% | viability [5] 1.95%
inactive: growth inhibition [1] -4.4% | growth inhibition [2] 2.85% | viability increase [3] -8.35% | inhibition [6] 0.905% | RAM network inhibition [7] 4.19%

CCOc1ccc(N2C(=O)CC(N3CCN(C4CCc5ccccc5C4)CC3)C2=O)cc1 (configuration not stated)
inactive: growth inhibition [1] 2.08% | growth inhibition [2] 0.34% | viability increase [3] -1.42% | viability [4] 94.6% | viability [5] 93.1% | inhibition [6] 1.93% | RAM network inhibition [7] 1.53%

CN(C)CCNc1ncnc2c1cnn2-c1ccc(Cl)cc1
inactive: growth inhibition [1] -13.2% | growth inhibition [2] -3.57% | viability increase [3] -7.01% | inhibition [6] 1.62% | RAM network inhibition [7] 3.07%
active: viability [4] 4.33% | viability [5] 4.63%

CCOC(=O)N1CCN(C(=O)c2cc3c(=O)n(C)c4ccccc4c3n2C)CC1
inactive: growth inhibition [1] -9.54% | growth inhibition [2] 1.15% | viability increase [3] -2.85% | viability [4] 94.6% | viability [5] 89.9% | inhibition [6] 1.31% | RAM network inhibition [7] 0.42%

Clc1ccc(-c2noc(COc3ccccc3)n2)cc1
inactive: growth inhibition [1] -3.93% | growth inhibition [2] 14.3% | viability increase [3] 2.15% | viability [4] 101% | viability [5] 95.6% | inhibition [6] 0.745% | RAM network inhibition [7] 9.14%

C=CCN(C1CCCCC1)S(=O)(=O)c1ccc2c(c1)oc(=O)n2C
inactive: growth inhibition [1] -16.7% | growth inhibition [2] -11.6% | viability increase [3] -4.14% | viability [4] 86.5% | viability [5] 80.4% | inhibition [6] 2.28% | RAM network inhibition [7] 6%

O=C(CSc1oc(-c2ccco2)nc1S(=O)(=O)c1ccc(F)cc1)NCC1CCCO1 (configuration not stated)
inactive: growth inhibition [1] -6.81% | growth inhibition [2] 0.32% | viability increase [3] -1.31% | viability [4] 101% | viability [5] 106% | inhibition [6] 0.295% | RAM network inhibition [7] 3.81%

Cc1ccc(S(=O)(=O)N2CCCC2C(=O)Nc2nccs2)cc1 (configuration not stated)
inactive: growth inhibition [1] -15.2% | growth inhibition [2] -6.25% | viability increase [3] -1.37% | viability [4] 97% | viability [5] 98.6% | inhibition [6] -0.275% | RAM network inhibition [7] 4.76%

COc1ccccc1N1CCN(C(=O)CCCn2c(=O)[nH]c3ccsc3c2=O)CC1
inactive: growth inhibition [1] 3.76% | growth inhibition [2] 7.54% | viability increase [3] -2.24% | viability [4] 98.6% | viability [5] 97.2% | inhibition [6] 0.74% | RAM network inhibition [7] -0.42%

COc1ccc2c(c1)OC1(C)CC2C(C(=O)c2ccccc2OC)C(=O)N1 (configuration not stated)
inactive: growth inhibition [1] -18.1% | growth inhibition [2] -9.23% | viability increase [3] -4.56% | viability [4] 80.4% | viability [5] 67% | inhibition [6] -0.025% | RAM network inhibition [7] 1.48%

CCCSc1nc2c(cnn2-c2ccc(C)c(C)c2)c(=O)[nH]1
inactive: growth inhibition [1] -8.57% | growth inhibition [2] -3.42% | viability increase [3] -1.72% | viability [4] 93.2% | viability [5] 69.9% | inhibition [6] 2.58% | RAM network inhibition [7] 4.37%

O=C(CC1NC(=O)NC1=O)NC1(C(=O)NC2CCCCC2)CCCCC1 (configuration not stated)
inactive: growth inhibition [1] -9.09% | growth inhibition [2] 5.08% | viability increase [3] 0.88% | viability [4] 99.3% | viability [5] 102% | inhibition [6] 1.18% | RAM network inhibition [7] -0.62%

CN(C)C(C(=O)NC1CCCCC1)c1ccc(Cl)cc1 (configuration not stated)
inactive: growth inhibition [1] -5.65% | growth inhibition [2] -17.6% | viability increase [3] -3.08% | viability [4] 80.2% | viability [5] 84.2% | inhibition [6] 0.575% | RAM network inhibition [7] -0.68%

CCOC(=O)c1sc2nc(NC(=O)c3cccs3)sc2c1C
inactive: growth inhibition [1] 5.51% | growth inhibition [2] -2.37% | viability increase [3] -1.92% | viability [4] 92.5% | viability [5] 87.4% | inhibition [6] -0.28% | RAM network inhibition [7] -0.16%

CC(C)CCOc1cccc(C2c3c(oc4ccccc4c3=O)C(=O)N2CCCN2CCOCC2)c1 (configuration not stated)
inactive: growth inhibition [1] -3.75% | growth inhibition [2] -23.9% | viability increase [3] -4.89% | viability [4] 87.9% | viability [5] 84.2% | inhibition [6] 0.82% | RAM network inhibition [7] 6.7%

O=C(C1CC1)N1CCc2cc(Br)cc(S(=O)(=O)N3CCN(c4ccccn4)CC3)c21
inactive: growth inhibition [1] -13.2% | growth inhibition [2] -14.6% | viability increase [3] -2.17% | viability [4] 91% | viability [5] 91.5% | inhibition [6] 1.29% | RAM network inhibition [7] 5.52%

COc1ccccc1-n1c(=O)[nH]c2c(C(N)=O)nc(C3CCCCC3)nc21
inactive: growth inhibition [1] -7.19% | growth inhibition [2] -5.21% | viability increase [3] -3.33% | viability [4] 94.7% | viability [5] 77.5% | inhibition [6] 1.55% | RAM network inhibition [7] 2.69%

CCCOC(=O)CC1C(=O)NCCN1Cc1ccccc1C (configuration not stated)
inactive: growth inhibition [1] -20.8% | growth inhibition [2] -0.97% | viability increase [3] -0.62% | viability [4] 98.8% | viability [5] 94.2% | inhibition [6] 1.71% | RAM network inhibition [7] 7.95%

CCn1c(=O)c2cc(C(=O)NCCN3CCOCC3)sc2c2ccccc21
inactive: growth inhibition [1] -7.14% | growth inhibition [2] -3.89% | viability increase [3] -4.73% | viability [4] 92.2% | viability [5] 76.1% | inhibition [6] 2.47% | RAM network inhibition [7] 1.02%

COc1ccccc1CNC(=O)COC(=O)c1ccc(NC(N)=O)cc1
inactive: growth inhibition [1] -12.7% | growth inhibition [2] -13.7% | viability increase [3] -0.98% | viability [4] 96.5% | viability [5] 97.9% | inhibition [6] 0.56% | RAM network inhibition [7] 5.2%

CCCn1c(C(C)NC(C)=O)nc2ccccc21 (configuration not stated)
inactive: growth inhibition [1] -10.3% | growth inhibition [2] -16.9% | viability increase [3] -1.47% | viability [4] 99.2% | viability [5] 90.7% | inhibition [6] 1.3% | RAM network inhibition [7] 1.25%

CCOC(=O)Cn1c(=O)oc2cc(S(=O)(=O)N3CCCc4ccccc43)ccc21
inactive: growth inhibition [1] -8.26% | growth inhibition [2] -5.77% | viability increase [3] -1.08% | viability [4] 88.2% | viability [5] 96% | inhibition [6] 2.77% | RAM network inhibition [7] 6.73%

CC(C)N1C(=O)CCC1C(=O)N1CCN(c2ccccn2)CC1 (configuration not stated)
inactive: growth inhibition [1] -11.9% | growth inhibition [2] -15.7% | viability increase [3] 0.54% | viability [4] 107% | viability [5] 103% | inhibition [6] 0.845% | RAM network inhibition [7] 1.45%

COc1ccc(OCC(=O)N2CCN(C(=O)c3ccccc3)CC2)cc1
inactive: growth inhibition [1] -15.8% | growth inhibition [2] -9.8% | viability increase [3] 1.19% | viability [4] 91.1% | viability [5] 87.2% | inhibition [6] 1.66% | RAM network inhibition [7] 0.47%

O=C(CCc1nc2ccccc2[nH]1)NC1CCCCC1
inactive: growth inhibition [1] -16.3% | growth inhibition [2] -17.4% | viability increase [3] -0.01% | viability [4] 102% | viability [5] 96.9% | inhibition [6] 1.21% | RAM network inhibition [7] 1.28%

Clc1cccc(Nc2ncnc3c2cnn3-c2ccccc2)c1
inactive: growth inhibition [1] -15.3% | growth inhibition [2] -12.2% | viability increase [3] -2.07% | viability [4] 82.5% | viability [5] 78.6% | inhibition [6] 2.04% | RAM network inhibition [7] 4.85%

CCCc1nc(N)c(C#N)c(-c2cccnc2)c1CC
inactive: growth inhibition [1] -6.48% | growth inhibition [2] -4.83% | viability increase [3] -4.91% | viability [4] 90.8% | viability [5] 84.7% | inhibition [6] 0.805% | RAM network inhibition [7] 3.69%

CCCCNC(=O)c1ccc2c(c1)N(CC)C(=O)c1ccccc1S2(=O)=O
inactive: growth inhibition [1] -1.9% | growth inhibition [2] -1.83% | viability increase [3] 0.81% | viability [4] 93.8% | viability [5] 87.3% | inhibition [6] 0.255% | RAM network inhibition [7] -2.03%

CCCc1cc(C(=O)Nc2cc(OC)c(Cl)cc2OC)no1
inactive: growth inhibition [1] -4.69% | growth inhibition [2] 4.3% | viability increase [3] -4.41% | viability [4] 89.5% | viability [5] 88.8% | inhibition [6] 0.45% | RAM network inhibition [7] 7.36%

c1csc(Cc2nc3ccccc3[nH]2)c1
inactive: growth inhibition [1] -8.51% | growth inhibition [2] -11.8% | viability increase [3] 0.14% | viability [4] 97.8% | viability [5] 100% | inhibition [6] 2.71% | RAM network inhibition [7] -0.01%

CCN(Cc1ccccc1)C(=O)CSc1nc(C)cc(C)c1C#N
inactive: growth inhibition [1] -12.8% | growth inhibition [2] -2.79% | viability increase [3] 4.58% | viability [4] 104% | viability [5] 87.3% | inhibition [6] 2.48% | RAM network inhibition [7] 0.99%

CNS(=O)(=O)c1ccc(Oc2ccc(S(=O)(=O)NC)cc2)cc1
inactive: growth inhibition [1] 2.02% | growth inhibition [2] 2.91% | viability increase [3] -0.17% | viability [4] 86.7% | viability [5] 83.9% | inhibition [6] 2% | RAM network inhibition [7] 3.27%

CC(C)Sc1nnc(Cn2c(=O)sc3ccccc32)n1-c1ccccc1
inactive: growth inhibition [1] 1.75% | growth inhibition [2] -10.2% | viability increase [3] -0.05% | viability [4] 87.1% | viability [5] 86.5% | inhibition [6] -0.63% | RAM network inhibition [7] 5.84%

COc1ccccc1NC(=O)CSc1nnc(-c2ccco2)n1Cc1ccco1
inactive: growth inhibition [1] 1.41% | growth inhibition [2] 1.92% | viability increase [3] -3.34% | viability [4] 92.8% | viability [5] 90.5% | inhibition [6] 1.39% | RAM network inhibition [7] 1%

Oc1c(C(c2cccs2)N2CCOCC2)sc2ncnn12 (configuration not stated)
inactive: growth inhibition [1] 11.1% | growth inhibition [2] -3.88% | viability increase [3] 0.31% | viability [4] 105% | viability [5] 101% | inhibition [6] 0.895% | RAM network inhibition [7] 5.2%
